Source: PMC3907283 (Nature, 2013)

How the values were obtained:
[1] = test system: Swi6; experiment: Swi6 self-association by sedimentation equilibrium/velocity AUC; assay type: binding, S. pombe; conditions: AUC, Supplementary Fig. 6
[2] = biological target: Swi6 (Schizosaccharomyces pombe, UniProt P40381, C121S/C124S/C310S); experiment: as above; assay type: binding, S. pombe; conditions: all three native cysteines mutated to serines; Supplementary Fig. 5
[3] = biological target: T1, Swi6 (Schizosaccharomyces pombe, UniProt P40381); experiment: as above; assay type: binding, S. pombe; conditions: AUC
T1 sequence (P40381 1-328): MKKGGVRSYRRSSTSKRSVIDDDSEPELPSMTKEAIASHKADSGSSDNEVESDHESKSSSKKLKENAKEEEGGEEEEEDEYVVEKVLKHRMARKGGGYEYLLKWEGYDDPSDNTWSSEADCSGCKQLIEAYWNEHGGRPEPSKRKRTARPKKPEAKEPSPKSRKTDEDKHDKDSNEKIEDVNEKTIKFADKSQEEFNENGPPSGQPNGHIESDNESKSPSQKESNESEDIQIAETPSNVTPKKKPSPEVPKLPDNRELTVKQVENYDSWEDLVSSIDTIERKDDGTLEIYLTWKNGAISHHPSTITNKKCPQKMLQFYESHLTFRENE

[4] = test system: Swi6; experiment: SV AUC weighted average sedimentation coefficient; assay type: binding, S. pombe; conditions: [Swi6^WT] = 20μM
[5] = test system: H3K9me3 nucleosomes; experiment: Nucleosome binding by fluorescence anisotropy/polarization; parameters: species or system Xenopus laevis
In short: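 Core nucleosomes assembled from recombinant Xenopus histones on 147 bp 601 DNA, one end 6-carboxyfluorescein-labelled; H3K9me3 mimicked by methyl-lysine analog (H3KC9me3). 5-10 nM nucleosomes titrated with Swi6 in 20mM HEPES pH 7.5, 150mM KCl, 1 mM DTT, 0.01% NP40; 30 min at 24°C; FP at λex 480/λem 530nm. Fit to a two-step model giving Kd1 (Swi6–nucleosome) and Kd2 (scaffolded Swi6–Swi6); n ≥ 3, s.e.m.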

[6] = test system: H3K9me3 tail peptide; experiment: H3 tail peptide binding; conditions: Supplementary Fig. 5
In short: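 Intrinsic Trp fluorescence (W104 in aromatic cage): 200nM Swi6 in 20mM HEPES pH 7.5, 150mM KCl, 1 mM DTT, titrated with H3 peptide (residues 1–18), K9 trimethylated or unmethylated. 10min at 30°C, excitation 295 nm, emission read at 330 nm. Kd from 1:1 binding fit, averaged over three independent data sets.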

[7] = biological target: H3K9me3 tail peptide (UniProt P68431); experiment: other fluorescence titration + fluorescence polarisation
[8] = test system: ura4+ reporter gene inserted at the pericentromeric imr region; experiment: ura4+ reporter silencing assay; assay type: cell-based, S. pombe; conditions: 5-FOA medium, 30°C, 2-3 days; Fig. 4d
In short: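 Strains grown overnight to saturation, adjusted to OD600 of 1 for the most concentrated spot, then 5-fold serial dilutions plated on non-selective YS and on 5-FOA (2 grams/liter) media.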

[9] = test system: Swi6; experiment: Swi6 protein levels in vivo; assay type: cell-based, S. pombe; conditions: silencing strains; Supplementary Fig. 9
In short: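 Detection with rabbit polyclonal antibodies raised against recombinant Swi6.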

[10] = biological target: the molecule itself; experiment: AUC
[11] = biological target: the molecule itself; experiment: AUC; remark: listed apart in the source

Chain of Swi6 (Schizosaccharomyces pombe, UniProt P40381, C121S/C124S/C310S) (P40381 whole entry C121S/C124S/C310S): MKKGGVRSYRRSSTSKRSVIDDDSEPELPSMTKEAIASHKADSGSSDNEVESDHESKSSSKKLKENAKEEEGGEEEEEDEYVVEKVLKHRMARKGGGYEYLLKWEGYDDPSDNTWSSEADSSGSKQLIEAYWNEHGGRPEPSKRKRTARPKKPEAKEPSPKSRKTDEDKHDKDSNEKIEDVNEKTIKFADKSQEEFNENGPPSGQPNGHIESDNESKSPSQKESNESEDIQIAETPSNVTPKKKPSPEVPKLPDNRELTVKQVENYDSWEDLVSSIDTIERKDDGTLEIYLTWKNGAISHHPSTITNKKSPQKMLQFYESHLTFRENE

Swi6-CFP: Swi6 with the CFP tag moved to the C-terminus
sedimentation coefficient compared to CFP-Swi6 (in words) [1]: lower sedimentation coefficient

Swi6^WT: major S. pombe HP1 protein, Swi6, wild type
effect of mutating native cysteines on oligomerization [2]: destabilized oligomerization | 1/Kobsiso, isodesmic self-association of Swi6 dimers (chain elongation) ([3]; SE and SV global analysis, 8°C, RB: 20mM HEPES pH 7.5, 150mM KCl, 1 mM DTT): ~70 µM | Swi6 dimerization with saturating methylated H3 tail peptide ([3]; saturating methylated H3 tail peptide, Supplementary Fig. 4): weakened | sedimentation coefficient, tetramer (S4) [4]: ~ 5.2 S | effect of mutating native cysteines on nucleosome binding ([5]; Supplementary Fig. 5): destabilized oligomerization, H3 peptide binding, and nucleosome binding | effect of mutating native cysteines on H3 peptide binding [6]: destabilized oligomerization, H3 peptide binding

B1: Swi6^LoopX (natural protein)
chain: MKKGGVRSYRRSSTSKRSVIDDDSEPELPSMTKEAIASHKADSGSSDNEVESDHESKSSSKKLKENAKEEEGGEEEEEDEYVVEKVLKHRMAAAGGGYEYLLKWEGYDDPSDNTWSSEADCSGCKQLIEAYWNEHGGRPEPSKRKRTARPKKPEAKEPSPKSRKTDEDKHDKDSNEKIEDVNEKTIKFADKSQEEFNENGPPSGQPNGHIESDNESKSPSQKESNESEDIQIAETPSNVTPKKKPSPEVPKLPDNRELTVKQVENYDSWEDLVSSIDTIERKDDGTLEIYLTWKNGAISHHPSTITNKKCPQKMLQFYESHLTFRENE
fold stronger binding than Swi6^WT [7]: 6 fold | silencing of ura4+ reporter [8]: defects in silencing that are comparable to the swi6+ deletion strain | discrimination for the methyl mark in nucleosome binding ([5]; fluorescence anisotropy, Fig. 4a and Supplementary Fig. 8): discrimination for the methyl mark was maintained | Swi6 protein levels [9]: not due to reductions in protein levels

B2: Swi6^WT (natural protein, S. pombe, UniProt P40381 1-328, looked up)
chain: MKKGGVRSYRRSSTSKRSVIDDDSEPELPSMTKEAIASHKADSGSSDNEVESDHESKSSSKKLKENAKEEEGGEEEEEDEYVVEKVLKHRMARKGGGYEYLLKWEGYDDPSDNTWSSEADCSGCKQLIEAYWNEHGGRPEPSKRKRTARPKKPEAKEPSPKSRKTDEDKHDKDSNEKIEDVNEKTIKFADKSQEEFNENGPPSGQPNGHIESDNESKSPSQKESNESEDIQIAETPSNVTPKKKPSPEVPKLPDNRELTVKQVENYDSWEDLVSSIDTIERKDDGTLEIYLTWKNGAISHHPSTITNKKCPQKMLQFYESHLTFRENE
Kd [10]: < 1 nM

B3: CFP-Swi6 (natural protein, S. pombe, UniProt P40381 1-328, looked up)
chain: MKKGGVRSYRRSSTSKRSVIDDDSEPELPSMTKEAIASHKADSGSSDNEVESDHESKSSSKKLKENAKEEEGGEEEEEDEYVVEKVLKHRMARKGGGYEYLLKWEGYDDPSDNTWSSEADCSGCKQLIEAYWNEHGGRPEPSKRKRTARPKKPEAKEPSPKSRKTDEDKHDKDSNEKIEDVNEKTIKFADKSQEEFNENGPPSGQPNGHIESDNESKSPSQKESNESEDIQIAETPSNVTPKKKPSPEVPKLPDNRELTVKQVENYDSWEDLVSSIDTIERKDDGTLEIYLTWKNGAISHHPSTITNKKCPQKMLQFYESHLTFRENE
fold weaker dimer than Swi6^WT [11]: ~10 fold
